Measured values as given in ChEMBL document CHEMBL4350976, “Sequence modification of heptapeptide selected by phage display as homing device for HT-29 colon cancer cells to improve the anti-tumour activity of drug delivery systems” (Eur J Med Chem, 2019).
Where a SMILES comes first, the peptide text is derived from it. The star is where a group is joined. X1 = COc1cccc2c1C(=O)c1c(O)c3c(c(O)c1C2=O)C[C@@](O)(/C(C)=N/OCC(=O)*)C[C@@H]3O[C@H]1C[C@H](N)[C@H](O)[C@H](C)O1

What was measured:
[1] = Drug uptake in lysosome of human HT-29 cells assessed as increase in fluorescence at 50 uM after 30 mins by LysoTracker deep red staining based confocal microscopic analysis; type: ADME, subcellular; settings: ht-29, 0.5 h
Summary of the method: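 HT-29 cells were exposed to 50 µM conjugate for 30 min before imaging. Lysosomes were stained with LysoTracker Deep Red and mitochondria with MitoTracker Deep Red. Confocal imaging detected Dau at 550–600 nm.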

HCT-116 = assay: Cytostatic activity against human HCT116 cells preincubated for 24 hrs under serum free condition followed by compound washout and further incubation for 48 hrs in presence of serum by MTT assay; type: functional, cell-based
Summary of the method: (§1)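 Cells were grown at 37 °C in 5% CO2 in medium with 10% heat-inactivated FBS (20% for OVCAR-3) plus penicillin/streptomycin. The medium was RPMI-1640 for most lines, DMEM for U-87 MG and MRC-5, and IMDM for PE/CA-PJ lines. Seeding was 3×10^3–10×10^3 cells per well. Cells had 24 h compound exposure, a wash, and 48 h further culture. Read-out was MTT, normalized to untreated cells and fitted by nonlinear regression for IC50.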

4T1 [2] = assay: Potency index, ratio of compound IC50 to Daunomycin IC50 for mouse 4T1 cells preincubated for 24 hrs under serum free condition followed by compound washout and further incubation for 48 hrs in presence of serum by MTT assay; type: functional
[3] = Drug uptake in human HT-29 cells cytoplasm at 50 uM after 90 mins by fluorescence based confocal microscopic analysis; type: ADME, subcellular; settings: ht-29, 1.5 h
Summary of the method: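 HT-29 cells were incubated with 50 µM compound in RPMI for 90 min. Imaging was by confocal microscopy, with Dau detected at 550–600 nm emission.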

A549 [4] = assay: Cytostatic activity against human A549 cells preincubated for 24 hrs under serum free condition followed by compound washout and further incubation for 48 hrs in presence of serum by MTT assay; type: functional, cell-based; summary of the method: as §1
NCI-H1650 = assay: Cytostatic activity against human NCI-H1650 cells preincubated for 24 hrs under serum free condition followed by compound washout and further incubation for 48 hrs in presence of serum by MTT assay; type: functional, cell-based; summary of the method: as §1
U-87 MG = assay: Cytostatic activity against human U87 cells preincubated for 24 hrs under serum free condition followed by compound washout and further incubation for 48 hrs in presence of serum by MTT assay; type: functional, cell-based, U-87MG ATCC; summary of the method: as §1
MDA-MB-231 = assay: Cytostatic activity against human MDA-MB-231 cells preincubated for 24 hrs under serum free condition followed by compound washout and further incubation for 48 hrs in presence of serum by MTT assay; type: functional, cell-based; summary of the method: as §1
[5] = Drug metabolism in rat liver lysosomes homogenate assessed as Dau-containing metabolite formation at 0.05 ug/ul after 24 hrs by LC-MS analysis; type: ADME, subcellular, Lysosome; settings: tissue homogenate
Summary of the method: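 Conjugates and rat liver lysosomal homogenate were each used at 0.05 µg/µL. Samples were taken at 0, 1, 3, 6 and 24 h. Metabolites were identified by LC-MS on a C18 column with a formic acid/acetonitrile gradient.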

[6] = Drug uptake in human HT-29 cells incubated for 3 hrs by flow cytometry; type: ADME, cell-based; settings: ht-29, 3 h
Summary of the method: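 HT-29 cells were exposed to 100 µM conjugate for 3 h. Flow cytometry recorded the percentage of Dau-positive cells and the mean fluorescence intensity, in duplicate.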

[7] = Toxicity in SCID mouse xenografted with human HT-29 cells assessed as animal death at 38.3 mg/kg, ip administered thrice in first week and twice in second week (on days 13, 16, 20, 23 and 27) starting from 13 days post inoculation measured upto 30 days post inoculation; type: organism-based; settings: in vivo
Summary of the method: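 Female SCID mice (6–8 weeks, 22–27 g) with orthotopic HT-29 colon tumours. Conjugates given i.p. in distilled water for injection at 10 mg/kg Dau content (36.6 or 38.3 mg/kg conjugate) on days 13, 16, 20, 23 and 27, 8 mice/group. Study ended day 30; deaths and body weight recorded against a solvent-treated control group.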

CT26.WT [8] = assay: Cytostatic activity against mouse CT26.WT cells preincubated for 24 hrs under serum free condition followed by compound washout and further incubation for 48 hrs in presence of serum by MTT assay; type: functional, cell-based; summary of the method: as §1
[9] = Potency index, ratio of compound IC50 to Daunomycin IC50 for human PE/CA-PJ15 cells preincubated for 24 hrs under serum free condition followed by compound washout and further incubation for 48 hrs in presence of serum by MTT assay; type: functional
HT-29 [10] = assay: Cytotoxicity against human HT-29 cells assessed as reduction in cell viability by measuring decrease in fluorescence intensity at 100 uM incubated for 3 hrs by flow cytometry; type: cell-based; settings: ht-29, 3 h
OVCAR-3 = assay: Potency index, ratio of compound IC50 to Daunomycin IC50 for human OVCAR3 cells preincubated for 24 hrs under serum free condition followed by compound washout and further incubation for 48 hrs in presence of serum by MTT assay; type: functional
CT26.WT [11] = assay: Potency index, ratio of compound IC50 to Daunomycin IC50 for mouse CT26.WT cells preincubated for 24 hrs under serum free condition followed by compound washout and further incubation for 48 hrs in presence of serum by MTT assay; type: functional
A549 [12] = assay: Potency index, ratio of compound IC50 to Daunomycin IC50 for human A549 cells preincubated for 24 hrs under serum free condition followed by compound washout and further incubation for 48 hrs in presence of serum by MTT assay; type: functional
HT-29 [13] = assay: Cytostatic activity against human HT-29 cells preincubated for 24 hrs under serum free condition followed by compound washout and further incubation for 48 hrs in presence of serum by MTT assay; type: functional, cell-based
Summary of the method: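 HT-29 cells were exposed to the compound for 24 h, washed, and kept a further 48 h. Viability was read by MTT. Absorbances were normalized to untreated controls and fitted by nonlinear regression to dose-response curves to give IC50.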

[14] = Solubility of compound; type: physicochemical
[15] = Stability in 2.5% fetal bovine serum containing medium at 30 uM measured after 24 hrs by LC/MS analysis; type: ADME, cell-free, Bos taurus; settings: cattle
Summary of the method: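 Conjugates (30 μM) were incubated at 37 °C in medium containing 2.5% FBS. Samples were taken at 0, 3, 6 and 24 h, quenched with acetic acid, lyophilised, desalted on C18 spin columns and analysed by LC-MS. Cleavage products were identified by mass.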

4T1 [16] = assay: Cytostatic activity against mouse 4T1 cells preincubated for 24 hrs under serum free condition followed by compound washout and further incubation for 48 hrs in presence of serum by MTT assay; type: functional, cell-based; summary of the method: as §1
NCI-H1975 = assay: Potency index, ratio of compound IC50 to Daunomycin IC50 for human NCI-H1975 cells preincubated for 24 hrs under serum free condition followed by compound washout and further incubation for 48 hrs in presence of serum by MTT assay; type: functional
PANC-1 = assay: Potency index, ratio of compound IC50 to Daunomycin IC50 for human PANC1 cells preincubated for 24 hrs under serum free condition followed by compound washout and further incubation for 48 hrs in presence of serum by MTT assay; type: functional
[17] = Potency index, ratio of compound IC50 to Daunomycin IC50 for human M24 cells preincubated for 24 hrs under serum free condition followed by compound washout and further incubation for 48 hrs in presence of serum by MTT assay; type: functional

Question: For `COc1cccc2c1C(=O)c1c(O)c3c(c(O)c1C2=O)C[C@@](O)(/C(C)=N/OCC(=O)N[C@@H](CC(C)C)C(=O)N[C@@H](CCCNC(=N)N)C(=O)N[C@@H](CCCNC(=N)N)C(=O)N[C@@H](Cc1ccc(O)cc1)C(=O)N[C@H](C(=O)N[C@@H](Cc1cnc[nH]1)C(=O)N[C@@H](CC(C)C)C(=O)N[C@@H](Cc1ccccc1)C(=O)N[C@@H](Cc1ccc(O)cc1)C(=O)N[C@@H](C)C(=O)N[C@H](C(N)=O)[C@@H](C)O)C(C)C)C[C@@H]3O[C@H]1C[C@H](N)[C@H](O)[C@H](C)O1` (X1-LRRYVHLFYAT-NH2), which Drug uptake [1] is on record?
Answer: Active

Question: And the IC50 (HCT-116)?
Answer: 7.2 µM

Question: What about the “Ratio IC50” value (4T1 [2]) of the same compound?
Answer: 284.6

Question: What about the Drug uptake [3] of the same compound?
Answer: Active

Question: What about the IC50 (A549 [4]) of the same compound?
Answer: 5.9 µM

Question: What about the IC50 (NCI-H1650) of the same compound?
Answer: 2900 nM

Question: What about the IC50 (U-87 MG) of the same compound?
Answer: 6.6 µM

Question: And the IC50 (MDA-MB-231)?
Answer: 4.6 µM

Question: And the Drug metabolism [5]?
Answer: Metabolite_Detected

Question: What about the Drug uptake [6] of the same compound?
Answer: Dose-dependent effect

Question: And the Activity [7]?
Answer: Non-Toxic

Question: And the IC50 (CT26.WT [8])?
Answer: 8.3 µM

Question: What about the “Ratio IC50” value [9] of the same compound?
Answer: 277.3

Question: And the Activity (HT-29 [10])?
Answer: Toxic

Question: And the “Ratio IC50” value (OVCAR-3)?
Answer: 24

Question: And the “Ratio IC50” value (CT26.WT [11])?
Answer: 66

Question: And the “Ratio IC50” value (A549 [12])?
Answer: 86.1

Question: And the IC50 (HT-29 [13])?
Answer: 6.5 to 11.6 µM

Question: And the solubility [14]?
Answer: Soluble

Question: What about the Stability [15] of the same compound?
Answer: Stable

Question: What about the IC50 (4T1 [16]) of the same compound?
Answer: 11.6 µM

Question: What about the “Ratio IC50” value (NCI-H1975) of the same compound?
Answer: 279.9

Question: What about the “Ratio IC50” value (PANC-1) of the same compound?
Answer: 57.7

Question: What about the “Ratio IC50” value [17] of the same compound?
Answer: 61.7
